These results are taken from ChEMBL document CHEMBL1806376, “Synthesis and biological properties of macrolactam analogs of the natural product macrolide (-)-A26771B” (2011).

What all share (format): functional
The test system of test [1] is Staphylococcus aureus. Description: Antibacterial activity against Staphylococcus aureus ATCC 25923 by broth microdilution method in presence of 10% human serum. As to conditions: Staphylococcus aureus, ATCC 25923; read-out: MIC. The essentials:
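MIC determined by broth microdilution per the CLSI method, with 10% human serum added to the medium.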
On the technique in general: In broth dilution the organism is exposed to a series of concentrations in liquid medium.

Test [2] deals with Haemophilus influenzae. Description: Antibacterial activity against Haemophilus influenzae ATCC 31517 by broth microdilution method. As to conditions: Haemophilus influenzae, ATCC 31517; read-out: MIC. In a few lines: (§1)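 MIC values determined by broth microdilution following the CLSI method.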
Test [3] deals with Staphylococcus aureus. The test can be described thus: Antibacterial activity against Staphylococcus aureus ATCC 25923 by broth microdilution method. As to conditions: Staphylococcus aureus, ATCC 25923; read-out: MIC. In a few lines: as §1
Test [4] has as its system Staphylococcus aureus. The test can be described thus: Antibacterial activity against methicillin-resistant Staphylococcus aureus Sa2 by broth microdilution method. The note with it: Staphylococcus aureus, Sa2; read-out: MIC. In a few lines:
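Broth microdilution run according to the CLSI method.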

Another test deals with Enterococcus faecalis. The test can be described thus: Antibacterial activity against Enterococcus faecalis ATCC 29212 by broth microdilution method. In a few lines:
as §1

The test system of the next test is Pseudomonas aeruginosa. Description: Antibacterial activity against Pseudomonas aeruginosa ATCC 27853 by broth dilution method. The essentials:
as §1

Test [5] deals with Staphylococcus aureus. Description: Antibacterial activity against Staphylococcus aureus oxford by broth microdilution method. The note with it: Staphylococcus aureus, oxford; read-out: MIC. The essentials:
as §1

In test [6] the test system is Haemophilus influenzae. The test can be described thus: Antibacterial activity against efflux knock-out Haemophilus influenzae LS2 by broth microdilution method. The note with it: Haemophilus influenzae, LS2; read-out: MIC. In a few lines:
as §1

The subject of a further test is Enterococcus faecium. Description: Antibacterial activity against Enterococcus faecium 1 by broth microdilution method. The essentials:
as §1

Test [7] relates to Streptococcus pneumoniae. Description: Antibacterial activity against Streptococcus pneumoniae ATCC 49619 by broth microdilution method. The note with it: Streptococcus pneumoniae, ATCC 49619; read-out: MIC. In a few lines: as §1
For test [8], the system named is Streptococcus pneumoniae. Description: Antibacterial activity against Streptococcus pneumoniae Pen9 IV381-221 by broth microdilution method. The note with it: Streptococcus pneumoniae, Pen9 IV381-221; read-out: MIC. The essentials: as §1
Test [9] deals with Staphylococcus aureus. The test can be described thus: Antibacterial activity against Staphylococcus aureus ATCC 13709 by broth microdilution method. The note with it: Staphylococcus aureus, ATCC 13709; read-out: MIC. The essentials:
as §1

The subject of the next test is Escherichia coli. The test can be described thus: Antibacterial activity against Escherichia coli ATCC 25922 by broth microdilution method. The essentials: as §1
Setting [10] is: Enterococcus faecalis, ATCC 29212, read-out: MIC.
The mark [11] stands for this setting: Enterococcus faecium, 1, read-out: MIC.

≈ marks a conversion by molar mass, not a printed value. Bounds are passed on as bounds.

With `C[C@@H]1CCCCCCCCC[C@H](OC(=O)CCC(=O)O)C(=O)/C=C/C(=O)O1`, the MIC in the test on Staphylococcus aureus [1] is > 32 µg/mL; in the test on Haemophilus influenzae [2], > 32 µg/mL; in the test on Staphylococcus aureus [3], 4 µg/mL (≈ 10.5 µM); in the test on Staphylococcus aureus [4], 2 µg/mL (≈ 5.23 µM); in the test on Enterococcus faecalis (setting [10]), 16 µg/mL (≈ 41.8 µM); in the test on Pseudomonas aeruginosa it was > 32 µg/mL. The MIC in the test with Staphylococcus aureus [5] came out at 2 µg/mL (≈ 5.23 µM); in the test on Haemophilus influenzae [6], 16 µg/mL (≈ 41.8 µM); in the test on Enterococcus faecium (setting [11]) it was 4 µg/mL (≈ 10.5 µM); with Streptococcus pneumoniae [7] it was 16 µg/mL (≈ 41.8 µM); in the test with Streptococcus pneumoniae [8] it was 8 µg/mL (≈ 20.9 µM); with Staphylococcus aureus [9] it was 2 µg/mL (≈ 5.23 µM). In addition, the MIC against Escherichia coli was > 32 µg/mL.
Take `CO[C@H]1CCCCCCCCC[C@@H](C)OC(=O)C2CC2C1=O` (mixture of isomers): the MIC with Staphylococcus aureus [1], with Haemophilus influenzae [2], in the test on Staphylococcus aureus [3], in the test with Staphylococcus aureus [4], with Enterococcus faecalis (setting [10]) and with Pseudomonas aeruginosa was > 64 µg/mL throughout. Also, the MIC in the test with Staphylococcus aureus [5], with Haemophilus influenzae [6], in the test with Enterococcus faecium (setting [11]), in the test with Streptococcus pneumoniae [7], in the test with Streptococcus pneumoniae [8] and in the test with Staphylococcus aureus [9] was > 64 µg/mL throughout. In the test with Escherichia coli, the MIC is > 64 µg/mL.
With `COC1CCCCCCCCC[C@@H](C)NC(=O)/C=C/C1=O` (single isomer, unassigned; diastereomer 1), the MIC was 8 µg/mL in the test on Staphylococcus aureus [1]; 2 µg/mL (≈ 6.77 µM) in the test on Haemophilus influenzae [2]; 1 µg/mL (≈ 3.38 µM) with Staphylococcus aureus [3]; 1 µg/mL (≈ 3.38 µM) in the test with Staphylococcus aureus [4]; 2 µg/mL (≈ 6.77 µM) in the test with Enterococcus faecalis; > 64 µg/mL with Pseudomonas aeruginosa. Also, the MIC with Staphylococcus aureus [5] is 1 µg/mL (≈ 3.38 µM); with Haemophilus influenzae [6], 0.25 µg/mL (≈ 0.846 µM); in the test with Enterococcus faecium, 0.5 µg/mL (≈ 1.69 µM); in the test with Streptococcus pneumoniae [7], 2 µg/mL (≈ 6.77 µM); in the test on Streptococcus pneumoniae [8] it was 8 µg/mL (≈ 27.1 µM); in the test on Staphylococcus aureus [9], 1 µg/mL (≈ 3.38 µM). The MIC with Escherichia coli was > 64 µg/mL.
